Experimental data published in ChEMBL document CHEMBL1124728, “Small peptide inhibitors of smooth muscle myosin light chain kinase” (J Med Chem, 1990).
Starred links: 1 amine or outer side, 2 acyl side, 3 side chain; linkers in the order of their positions; H or OH if unused. Residues, ends and D or L forms follow the SMILES beside them. *: point of attachment. isoSer(2S) = O=C([C@@H](O)CN[*:1])[*:2]; NHCH2(2-pyridyl) = c1ccc(CN*)nc1; OBn = c1ccc(CO*)cc1

Experiments:
[1] = molecular target: T1, Myosin light chain kinase, smooth muscle (Gallus gallus, UniProt P11799); test: Inhibition of native form of myosin light chain kinase from chicken gizzard
Procedure, shortened: (§1)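 Native calmodulin-dependent gizzard MLCK, over 95% homogeneous, with 200 nM calmodulin, 1 mM EGTA and about 200 μM excess free Ca2+. Started with ATP and stopped with HCl; phosphocellulose filter counting. Graphical IC50 from duplicates at four concentrations, or % inhibition at a single concentration.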

[2] = molecular target: Myosin light chain kinase, smooth muscle (Gallus gallus) (UniProt P11799); test: Inhibition of calmodulin-independent form of Myosin light chain kinase from chicken gizzard at 300 uM
Procedure, shortened: (§2)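 Chicken gizzard MLCK made calmodulin-independent by limited trypsin digestion. It was started with ATP and stopped with HCl. Phosphate in substrate was counted on phosphocellulose filters. IC50 was read graphically from duplicates at four concentrations and reported as the mean, or as % inhibition at one concentration.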

[3] = molecular target: Myosin light chain kinase, smooth muscle (Gallus gallus) (UniProt P11799); test: Inhibition of calmodulin-independent form of Myosin light chain kinase from chicken gizzard at 100 uM; conditions: 300 uM, in the assay text read “at 300 uM” for “at 100 uM”; procedure, shortened: as §2
[4] = molecular target: Myosin light chain kinase, smooth muscle (Gallus gallus) (UniProt P11799); test: Rate of phosphate incorporation by myosin light chain kinase at 50 uM
[5] = molecular target: Myosin light chain kinase, smooth muscle (Gallus gallus) (UniProt P11799); test: Inhibition of native form of myosin light chain kinase from chicken gizzard at 1000 uM; procedure, shortened: as §1
[6] = molecular target: Myosin light chain kinase, smooth muscle (Gallus gallus) (UniProt P11799); test: Inhibition of native form of myosin light chain kinase from chicken gizzard 1000 uM; procedure, shortened: as §1
[7] = molecular target: Myosin light chain kinase, smooth muscle (Gallus gallus) (UniProt P11799); test: Inhibition of native form of myosin light chain kinase at from chicken gizzard 100 uM; procedure, shortened: as §1
[8] = molecular target: Myosin light chain kinase, smooth muscle (Gallus gallus) (UniProt P11799); conditions: 1000 uM
[9] = molecular target: T1, Myosin light chain kinase, smooth muscle; test: Inhibition of calmodulin-independent form of MLCK(myosin light chain kinase) from chicken gizzard; procedure, shortened: as §2
[10] = molecular target: T1, Myosin light chain kinase, smooth muscle; test: Inhibition of native form of MLCK myosin light chain kinase from chicken gizzard; procedure, shortened: as §1

Sequence of Myosin light chain kinase, smooth muscle (Gallus gallus) (P11799 whole entry): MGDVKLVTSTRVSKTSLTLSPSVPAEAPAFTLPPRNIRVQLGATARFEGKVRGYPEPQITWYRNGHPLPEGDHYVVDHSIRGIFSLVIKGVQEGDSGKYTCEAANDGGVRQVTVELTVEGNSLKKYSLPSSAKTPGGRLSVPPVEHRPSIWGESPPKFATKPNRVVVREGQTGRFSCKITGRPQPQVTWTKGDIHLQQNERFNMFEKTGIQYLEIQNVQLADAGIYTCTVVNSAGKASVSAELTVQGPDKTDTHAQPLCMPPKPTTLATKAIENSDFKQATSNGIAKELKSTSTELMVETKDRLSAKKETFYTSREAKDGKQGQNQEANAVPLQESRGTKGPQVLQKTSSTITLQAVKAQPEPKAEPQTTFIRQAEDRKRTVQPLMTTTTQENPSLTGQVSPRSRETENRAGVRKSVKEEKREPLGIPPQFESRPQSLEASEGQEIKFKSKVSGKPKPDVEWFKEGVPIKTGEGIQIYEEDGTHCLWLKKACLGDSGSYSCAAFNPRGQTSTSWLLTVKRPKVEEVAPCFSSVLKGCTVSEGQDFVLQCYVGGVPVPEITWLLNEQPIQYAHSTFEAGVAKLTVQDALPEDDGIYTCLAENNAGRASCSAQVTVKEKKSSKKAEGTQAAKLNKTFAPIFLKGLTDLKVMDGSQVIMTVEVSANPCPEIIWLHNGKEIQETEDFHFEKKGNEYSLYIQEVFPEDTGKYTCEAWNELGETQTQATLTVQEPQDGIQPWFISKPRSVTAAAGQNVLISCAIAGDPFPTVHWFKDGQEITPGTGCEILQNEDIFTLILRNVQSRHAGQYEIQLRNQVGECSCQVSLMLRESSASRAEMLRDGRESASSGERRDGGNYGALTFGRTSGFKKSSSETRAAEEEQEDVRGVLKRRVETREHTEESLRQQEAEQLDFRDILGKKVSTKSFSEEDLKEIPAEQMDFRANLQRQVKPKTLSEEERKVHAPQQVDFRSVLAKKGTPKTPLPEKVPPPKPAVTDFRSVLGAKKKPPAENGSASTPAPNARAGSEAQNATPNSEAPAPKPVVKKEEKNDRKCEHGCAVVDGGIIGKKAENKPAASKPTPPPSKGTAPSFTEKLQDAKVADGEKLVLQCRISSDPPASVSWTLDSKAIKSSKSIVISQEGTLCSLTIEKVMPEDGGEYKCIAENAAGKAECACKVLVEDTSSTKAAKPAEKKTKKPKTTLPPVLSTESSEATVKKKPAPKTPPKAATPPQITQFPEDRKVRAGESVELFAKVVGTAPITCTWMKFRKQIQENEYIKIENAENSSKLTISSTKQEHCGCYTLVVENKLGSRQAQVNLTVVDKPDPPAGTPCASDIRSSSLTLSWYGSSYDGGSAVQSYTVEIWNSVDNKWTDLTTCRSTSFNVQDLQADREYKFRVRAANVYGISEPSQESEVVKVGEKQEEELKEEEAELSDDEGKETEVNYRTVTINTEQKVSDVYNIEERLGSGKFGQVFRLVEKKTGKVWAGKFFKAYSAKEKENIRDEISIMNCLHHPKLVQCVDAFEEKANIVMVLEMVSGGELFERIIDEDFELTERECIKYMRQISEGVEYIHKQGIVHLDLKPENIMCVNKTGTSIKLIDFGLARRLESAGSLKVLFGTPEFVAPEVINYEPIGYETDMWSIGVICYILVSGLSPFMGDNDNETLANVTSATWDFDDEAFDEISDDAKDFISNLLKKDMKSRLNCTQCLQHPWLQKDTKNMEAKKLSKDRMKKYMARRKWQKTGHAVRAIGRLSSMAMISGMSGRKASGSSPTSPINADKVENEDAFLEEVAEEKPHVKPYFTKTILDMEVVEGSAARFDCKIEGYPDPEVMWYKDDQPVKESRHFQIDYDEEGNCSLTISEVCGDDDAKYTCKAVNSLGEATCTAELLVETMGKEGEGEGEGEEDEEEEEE
T1 sequence (P11799 whole entry): as above

`CC(C)[C@H](NC(=O)[C@@H](N)CC(N)=O)C(=O)N[C@@H](Cc1ccccc1)C(=O)N[C@@H](C)C(=O)OCc1ccccc1` (H-NVFA-OBn) was tested, and the IC50 [1] was 800 µM.

Compound `CC(C)[C@H](NC(=O)[C@H](CC(N)=O)NC(=O)[C@@H](N)CO)C(=O)N[C@@H](Cc1ccccc1)C(=O)N[C@@H](C)C(N)=O` (H-SNVFA-NH2) has an inhibition [2] of 0%.

`CC(C)[C@H](NC(=O)[C@H](CC(N)=O)NC[C@@H](N)CO)C(=O)N[C@@H](Cc1ccccc1)C(=O)N[C@@H](C)C(=O)NCc1ccccc1` gave an inhibition [3] of 0%.

For `C[C@H](NC(=O)[C@H](Cc1ccccc1)NC(=O)CNC(=O)[C@H](CC(N)=O)NC(=O)[C@@H](N)CO)C(=O)OCc1ccccc1` (H-SNGFA-OBn), the inhibition [3] was 17%.

In the case of `CC(C)[C@H](NC(=O)[C@H](CC(N)=O)NC(=O)[C@H](CO)NC(=O)[C@@H](NC(=O)[C@H](C)NC(=O)[C@H](CCCN=C(N)N)NC(=O)[C@H](CCC(N)=O)NC(=O)[C@@H]1CCCN1C(=O)[C@H](CCCN=C(N)N)NC(=O)[C@H](CCCCN)NC(=O)[C@@H](N)CCCCN)[C@@H](C)O)C(=O)N[C@@H](Cc1ccccc1)C(=O)N[C@@H](CO)C(N)=O` (H-KKRPQRATSNVFS-NH2), the Rate [4] is reported as 45 pmol/min.

`C[C@H](NC(=O)[C@@H](N)Cc1ccccc1)C(=O)OCc1ccccc1` gave an inhibition [5] of 0%.

`CC(C)[C@H](NC(=O)[C@H](CC(N)=O)NC(=O)[C@@H](N)CO)C(=O)OCc1ccccc1` (H-Ser-Asn-Val-OBn) showed an inhibition [6] of 0%.

`CC(C)[C@H](NC(=O)[C@@H](CC(N)=O)NC(=O)[C@@H](N)CO)C(=O)N[C@@H](Cc1ccccc1)C(=O)N[C@@H](C)C(=O)OCc1ccccc1` was tested, and the inhibition [7] was 0%.

In the case of `CC(C)[C@H](NC(=O)[C@H](CC(N)=O)NC(=O)[C@@H](N)CO)C(=O)N[C@@H](Cc1ccccc1)C(=O)N[C@@H](C)C(=O)O` (H-SNVFA-OH), the inhibition [3] is reported as 0%.

`CC(C)[C@H](NC(=O)[C@@H](/C=C/[C@@H](N)CO)CC(N)=O)C(=O)N[C@@H](Cc1ccccc1)C(=O)N[C@@H](C)C(=O)NCc1ccccc1` was tested, and the inhibition [3] was 0%.

With `CC(C)[C@H](NC(=O)[C@H](CC(N)=O)NC(=O)[C@@H](O)CN)C(=O)N[C@@H](Cc1ccccc1)C(=O)N[C@@H](C)C(=O)OCc1ccccc1` ({isoSer(2S)}-NVFA-OBn) the inhibition [7] was 14%.

For `CC(C)[C@H](N)C(=O)N[C@@H](Cc1ccccc1)C(=O)N[C@@H](C)C(=O)OCc1ccccc1` (H-Val-Phe-Ala-OBn), the IC50 [1] was 1000 µM.

Compound `CC(C)[C@H](NC[C@H](CC(N)=O)NC(=O)[C@@H](N)CO)C(=O)N[C@@H](Cc1ccccc1)C(=O)N[C@@H](C)C(=O)OCc1ccccc1` has an inhibition [3] of 33%.

For `CC(C)[C@H](NC(=O)[C@H](CO)NC(=O)[C@@H](N)CO)C(=O)N[C@@H](Cc1ccccc1)C(=O)N[C@@H](C)C(=O)OCc1ccccc1` (H-SSVFA-OBn), the inhibition [7] was 15%.

With `CC(C)[C@H](NC(=O)[C@H](CC(N)=O)NC(=O)[C@@H](N)CO)C(=O)N[C@@H](Cc1ccccc1)C(=O)N[C@@H](C)C(=O)NCc1ccccn1` (H-SNVFA-{NHCH2(2-pyridyl)}) the inhibition [5] was 0% and the inhibition [3] was 5%.

`COC(=O)[C@H](C)NC(=O)[C@H](Cc1ccccc1)NC(=O)[C@@H](NC(=O)[C@H](CC(N)=O)NC(=O)[C@@H](N)CO)C(C)C` (H-SNVFA-OMe) showed an inhibition [2] of 0%.

`CC(C)[C@H](NC(=O)[C@H](CC(N)=O)NC(=O)[C@@H](N)CO)C(=O)N[C@@H](Cc1ccccc1)C(=O)N[C@@H](C)C(=O)OCc1ccccc1` gave a Rate [8] of 0.017 pM/min, an IC50 [9] of 21 µM and an IC50 [10] of 28 µM.

`CC(C)[C@H](NC(=O)[C@@H](CC(N)=O)NC(=O)[C@H](N)CO)C(=O)N[C@@H](Cc1ccccc1)C(=O)N[C@@H](C)C(=O)OCc1ccccc1` was tested, and the inhibition [7] was 14%.

Work on `CC(C)[C@H](NC(=O)[C@H](CC(=O)O)NC(=O)[C@@H](N)CO)C(=O)N[C@@H](Cc1ccccc1)C(=O)N[C@@H](C)C(=O)OCc1ccccc1` (H-SDVFA-OBn) yielded an inhibition [7] of 0%.
